Tests used:
[1] = target: T1, Progesterone receptor (Rattus norvegicus) (UniProt Q63449); assay: Relative binding affinity for progesterone receptor compared to R5020
T1 sequence (whole entry): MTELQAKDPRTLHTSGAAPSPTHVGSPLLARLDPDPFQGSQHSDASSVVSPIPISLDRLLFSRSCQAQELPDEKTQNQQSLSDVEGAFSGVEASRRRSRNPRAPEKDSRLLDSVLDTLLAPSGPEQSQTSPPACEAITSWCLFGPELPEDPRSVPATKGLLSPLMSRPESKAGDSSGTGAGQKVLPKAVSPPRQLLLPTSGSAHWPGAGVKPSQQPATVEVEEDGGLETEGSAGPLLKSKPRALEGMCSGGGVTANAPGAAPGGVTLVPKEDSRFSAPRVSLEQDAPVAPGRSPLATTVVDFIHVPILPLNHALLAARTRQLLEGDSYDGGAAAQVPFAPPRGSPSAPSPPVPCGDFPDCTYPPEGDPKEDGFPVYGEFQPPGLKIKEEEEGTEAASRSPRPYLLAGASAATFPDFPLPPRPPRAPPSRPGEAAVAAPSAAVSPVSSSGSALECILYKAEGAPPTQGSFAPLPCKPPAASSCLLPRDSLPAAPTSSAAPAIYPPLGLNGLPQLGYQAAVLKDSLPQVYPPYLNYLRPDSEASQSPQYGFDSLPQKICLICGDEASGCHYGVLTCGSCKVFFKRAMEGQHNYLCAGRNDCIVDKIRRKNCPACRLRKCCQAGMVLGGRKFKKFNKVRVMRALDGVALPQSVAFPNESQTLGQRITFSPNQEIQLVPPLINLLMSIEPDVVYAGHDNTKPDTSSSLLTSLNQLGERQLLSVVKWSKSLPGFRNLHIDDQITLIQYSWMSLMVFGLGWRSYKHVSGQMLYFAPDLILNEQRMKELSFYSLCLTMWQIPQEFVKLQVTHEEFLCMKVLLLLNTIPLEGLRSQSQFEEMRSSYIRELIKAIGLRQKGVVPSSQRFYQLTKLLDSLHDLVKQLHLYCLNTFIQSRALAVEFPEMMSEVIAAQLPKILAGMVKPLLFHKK

[2] = Partition coefficient (logP); type: physicochemical; conditions: octanol/water
Outline: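 Octanol/water partition measured as log P by the Minick method. For some reference progestins, log P was also measured by shake flask.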

[3] = target: T1, Progesterone receptor (Rattus norvegicus); assay: Tissue distribution in uterus 1 hr after [18F]4 injection into estrogen-primed immature rats at normal dose; type: functional, tissue-based
Outline: (§1)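 Female Sprague-Dawley rats, 23 days old, primed with estradiol 5 μg s.c. in 20% ethanol/sunflower oil on two days and used 24 h later. Under ether, they received 51 μCi tracer (30 Ci/mmol) iv via the tail vein in 0.1 mL 10% ethanol/saline. Killed by decapitation at 1 h; tissues weighed and gamma-counted. Results as %ID/g or tissue ratios, mean ± SD, n = 5.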

[4] = target: T1, Progesterone receptor (Rattus norvegicus); assay: Tissue distribution in muscle 1 hr after [18F]4 injection into estrogen-primed immature rats at normal dose; type: functional, tissue-based; outline: as §1
[5] = target: T2, Mineralocorticoid receptor (Rattus norvegicus) (UniProt P22199); assay: Relative binding affinity (RBA) for mineralocorticoid receptor compared to aldosterone
T2 sequence (whole entry): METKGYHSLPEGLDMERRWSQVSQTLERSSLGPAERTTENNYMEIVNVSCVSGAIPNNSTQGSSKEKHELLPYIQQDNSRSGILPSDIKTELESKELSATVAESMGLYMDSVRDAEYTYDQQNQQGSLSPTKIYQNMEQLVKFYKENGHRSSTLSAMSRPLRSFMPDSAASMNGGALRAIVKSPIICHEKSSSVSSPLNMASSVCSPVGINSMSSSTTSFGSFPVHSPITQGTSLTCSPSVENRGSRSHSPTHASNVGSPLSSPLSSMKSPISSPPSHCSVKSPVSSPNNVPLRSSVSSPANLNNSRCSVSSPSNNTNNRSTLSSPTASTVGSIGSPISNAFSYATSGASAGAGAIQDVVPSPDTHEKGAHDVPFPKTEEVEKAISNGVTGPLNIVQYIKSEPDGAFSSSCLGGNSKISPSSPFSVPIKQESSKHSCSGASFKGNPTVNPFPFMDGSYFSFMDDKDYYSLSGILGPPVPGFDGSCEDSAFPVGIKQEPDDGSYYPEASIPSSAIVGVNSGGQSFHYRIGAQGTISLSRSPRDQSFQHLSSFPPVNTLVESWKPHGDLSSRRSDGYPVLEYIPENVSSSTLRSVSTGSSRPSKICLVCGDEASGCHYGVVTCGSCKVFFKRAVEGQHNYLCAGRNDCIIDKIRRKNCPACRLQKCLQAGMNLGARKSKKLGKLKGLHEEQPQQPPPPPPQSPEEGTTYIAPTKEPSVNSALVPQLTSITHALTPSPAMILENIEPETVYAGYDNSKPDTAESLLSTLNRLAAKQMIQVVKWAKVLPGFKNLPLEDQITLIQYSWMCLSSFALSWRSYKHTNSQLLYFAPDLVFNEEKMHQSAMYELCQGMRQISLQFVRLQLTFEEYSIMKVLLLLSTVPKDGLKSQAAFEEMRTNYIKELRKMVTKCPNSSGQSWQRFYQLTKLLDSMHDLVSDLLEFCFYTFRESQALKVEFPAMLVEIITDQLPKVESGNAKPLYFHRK

[6] = target: T1, Progesterone receptor (Rattus norvegicus); assay: Tissue distribution in kidney 1 hr after [18F]4 injection into estrogen-primed immature rats at normal dose; type: functional, tissue-based; outline: as §1
[7] = target: T1, Progesterone receptor (Rattus norvegicus); assay: Tissue distribution in uterus/muscle 1 hr after [18F]4 injection into estrogen-primed immature rats at normal dose; type: functional, tissue-based; outline: as §1

## CC(=O)[C@H]1CC[C@H]2[C@@H]3CCC4=CC(=O)CC[C@]4(C)[C@H]3CC[C@]12C
[1]
  relative binding affinity (RBA): 13

## CC[C@@H]1C[C@H]2[C@@H]3CCC4=CC(=O)CC[C@@H]4[C@H]3CC[C@]2(C)[C@H]1C(=O)CF
[2]
  logP: 4.66
[3]
  Injected dose/g: 6.43%
[4]
  Injected dose/g: 0.42%
[5]
  relative binding affinity (RBA): 3.2
[1]
  relative binding affinity (RBA): 700
[6]
  Injected dose/g: 1.05%
[7]
  Injected dose/g: 16%

## CC[C@@H]1C[C@H]2[C@@H]3CCC4=CC(=O)CC[C@@H]4[C@H]3CC[C@]2(C)[C@H]1C(=O)CO
[2]
  logP: 4.01
[5]
  relative binding affinity (RBA): 0.92
[1]
  relative binding affinity (RBA): 200

## CCC(=O)[C@@]1(C)CC[C@H]2[C@@H]3CCC4=CC(=O)CCC4=C3CC[C@@]21C [PROMEGESTONE]
[2]
  logP: 4.05
[5]
  relative binding affinity (RBA): 0.93
[1]
  relative binding affinity (RBA): 100

## C[C@]1(c2ccc(F)cc2)O[C@@H]2CC3C4CCC5=CC(=O)CC[C@@H]5C4CC[C@]3(C)[C@]2(C(=O)CO)O1 (stereo partly specified)
[2]
  logP: 4.84
[1]
  relative binding affinity (RBA): 1.3
